Measured values of several laboratories.
Target: Ephrin type-A receptor 1 (EPHA1, Homo sapiens, UniProt P21709)
Residues used in one study (P21709 26-976): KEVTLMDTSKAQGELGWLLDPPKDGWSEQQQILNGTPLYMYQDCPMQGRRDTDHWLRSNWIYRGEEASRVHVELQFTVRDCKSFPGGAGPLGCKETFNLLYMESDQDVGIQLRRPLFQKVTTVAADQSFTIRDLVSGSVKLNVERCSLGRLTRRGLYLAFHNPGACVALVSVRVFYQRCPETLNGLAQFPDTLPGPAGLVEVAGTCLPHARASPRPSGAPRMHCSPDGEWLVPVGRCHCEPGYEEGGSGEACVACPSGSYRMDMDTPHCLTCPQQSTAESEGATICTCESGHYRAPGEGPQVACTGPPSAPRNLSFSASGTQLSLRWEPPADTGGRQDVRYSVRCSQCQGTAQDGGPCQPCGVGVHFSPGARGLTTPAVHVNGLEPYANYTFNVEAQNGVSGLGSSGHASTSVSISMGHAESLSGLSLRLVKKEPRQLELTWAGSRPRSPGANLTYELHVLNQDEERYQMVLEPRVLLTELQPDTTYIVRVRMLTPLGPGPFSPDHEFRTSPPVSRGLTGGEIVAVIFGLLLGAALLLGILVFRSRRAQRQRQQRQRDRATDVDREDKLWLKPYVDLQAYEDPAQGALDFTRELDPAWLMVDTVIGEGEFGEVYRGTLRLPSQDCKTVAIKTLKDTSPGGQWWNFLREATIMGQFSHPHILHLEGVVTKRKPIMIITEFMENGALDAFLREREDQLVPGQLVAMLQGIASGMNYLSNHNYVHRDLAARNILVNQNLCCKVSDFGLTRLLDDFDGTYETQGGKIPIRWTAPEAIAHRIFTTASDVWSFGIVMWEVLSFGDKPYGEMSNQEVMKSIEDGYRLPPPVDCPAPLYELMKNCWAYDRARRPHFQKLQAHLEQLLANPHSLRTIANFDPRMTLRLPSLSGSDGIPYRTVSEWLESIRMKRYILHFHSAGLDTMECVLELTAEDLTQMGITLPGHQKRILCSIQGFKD

CNC(=O)c1cc(Oc2ccc(NC(=O)Nc3ccc(Cl)c(C(F)(F)F)c3)cc2)ccn1
inhibition (enzyme activity; inhibitor; 0.3 µM): 23%

CC(C)(C)c1nc(-c2cccc(NS(=O)(=O)c3c(F)cccc3F)c2F)c(-c2ccnc(N)n2)s1
remaining activity (enzyme activity; inhibitor; radiometric; 1 µM): 81%

CCCCNc1ncc2c(-c3ccc(F)cc3)nn(C[C@H]3CC[C@H](N)CC3)c2n1
inhibition (target engagement in cells; inhibitor; chemoproteomics; 20 mM): > 97%

O=C(Nc1cnn(-c2csc(C(=O)NC3COC3)c2)c1)Nc1c(F)cccc1Cl
remaining activity (enzyme activity; inhibitor; 5 µM): 88.4%

CC(C)(O)[C@H]1CC[C@H](Nc2ccc3ncc(-c4cccc(C(F)(F)F)c4)n3n2)CC1
remaining activity (enzyme activity; inhibitor; 1 µM): 99.6%

COc1cc2ncnc(Nc3ccc(Oc4ccccc4)c(C)c3C)c2cc1OC
inhibition (enzyme activity; inhibitor; 1 µM): 8%

CO[C@@H](C)c1c(Nc2ccc([C@@H](N(C)C(=O)C3CCS(=O)(=O)CC3)C(F)(F)F)cc2)cnc2cc(Cl)nn12
remaining binding (cell-free assay; competition with immobilised ligand; 1 µM): 97%

O=C1NC(=O)c2cc(Nc3ccc(F)cc3)c(Nc3ccc(F)cc3)cc21
remaining signal (cell-free assay; 0.5 µM): 97.4%

Cn1nc(C(=O)NCc2ccc(C(=O)O)cc2)cc1-c1ccc2[nH]ccc2c1
remaining binding (cell-free assay; competition with immobilised ligand; 0.1 µM): 95%

CC/C(=N\NC(=O)NCc1cccc(O)c1)c1ccc(O)c(C)c1O
inhibition (enzyme activity; inhibitor; 0.1 µM): -1.2%

CCN(CC)CCNC(=O)c1c(C)[nH]c(/C=C2\C(=O)Nc3ccc(F)cc32)c1C
inhibition (enzyme activity; inhibitor; 0.3 µM): 1%

O=C1CCc2cc(Nc3cc(OC4CCOCC4)c([N+](=O)[O-])cc3Cl)ccc2N1
remaining binding (cell-free assay; competition with immobilised ligand; 1 µM): 81%

Oc1cccc(-c2nc(N3CCOCC3)c3oc4ncccc4c3n2)c1
remaining signal (cell-free assay; 0.5 µM): 87.8%

O=C(NCCCC1CCCCC1)c1ccc(CNC(=O)c2cnn(-c3ccccc3)c2C(F)(F)F)cc1
remaining binding (cell-free assay; competition with immobilised ligand; 0.1 µM): 100%

COc1cc(-c2cc(-c3ccc(N4CCNCC4)cc3)cnc2C)cc(OC)c1OC
inhibition (enzyme activity; inhibitor; 1 µM): 16%

CN1CCN(c2cnc3c(C4CCN(C(=O)c5ccc(OC(F)(F)F)cc5N)CC4)ncnc3c2)CC1
remaining binding (cell-free assay; competition with immobilised ligand; 1 µM): 95%

CCCS(=O)(=O)Nc1ccc(F)c(C(=O)c2c[nH]c3ncc(-c4ccc(Cl)cc4)cc23)c1F
inhibition (enzyme activity; inhibitor; 1 µM): < 10%
